Paper PMC4144739 (The Journal of Experimental Medicine, 2014)
Entries after “also recorded” stand apart in the source; their conditions may differ.

Key:
[1] = uric acid administration; ref Scott et al., 2002; cited from earlier work
[2] = tested on: inflammasomes in monocytes; conditions: crystals of uric acid; cited from earlier work
[3] = Solubility in physiological buffers; format: physicochemical
Amyloid fibril formation = format: physicochemical; conditions: physiological buffers; ThT staining; Fig. S1
Summary of the method: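 Hexapeptide (200 µg in 50 µl) was combined with 100 mM MES pH 7.4 and a 1 M solution at the appropriate pH, then incubated at 37°C. ThT (10 µM solution, pre-addition) was added. Fluorescence was read at 485 nm with excitation at 440 nm. Run in triplicate and repeated twice.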

[4] = tested on: type 1 IFN (murine IFN-α4, 5, 12, and 13; consensus primers); test: Type 1 IFN induced in PBCs of healthy C57BL/6 mice; format: in vivo, mouse (C57BL/6); conditions: compared with peptides that readily form fibrils
[5] = ref Kurnellas et al., 2013; cited from earlier work
[6] = EAE induced by adoptive transfer of Th17 lymphocytes, clinical signs; format: in vivo, mouse (C57BL/6J); conditions: 2 µg daily for 21 d beginning the day after adoptive transfer; groups of 10 mice
Summary of the method: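 Donor female C57BL/6J mice were immunised s.c. with MOG35-55 in CFA. On day 10, spleen and draining lymph node cells were restimulated for 3 d with 10 µg/ml MOG35-55 plus 10 ng/ml IL-23. Cells (15 × 10^6 per mouse) were given i.p. to 9-wk-old female recipients. PBS served as control. Mice were scored daily on a 0–5 scale, with atypical EAE scored separately.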

O=c1[nH]c(=O)c2[nH]c(=O)[nH]c2[nH]1 [uric acid]
therapeutic effect in EAE [1]: therapeutic benefit | endocytosis and inflammasome induction [2]: endocytosed and induce inflammasomes with subsequent secretion of IL-1β by monocytes

Ac-VQIVYK-NH2 [Tau 623–628]
solubility in physiological buffers [3]: limited solubility in physiological buffers

SSTNVG [Amylin 28–33]
amyloid fibril formation in vitro (Amyloid fibril formation): do not readily form fibrils in physiological buffers; also recorded: did not form detectable amounts of fibrils in vitro | type 1 IFN production (summary) [4]: stimulated significantly less type 1 IFN production | therapeutic effect of polar, nonionizable peptides in active EAE [5]: therapeutic | clinical signs of Th17-induced EAE, 2 µg [6]: therapeutic in Th17-induced EAE
